Data from ChEMBL document CHEMBL4422614 (Eur J Med Chem, 2019).
Activity calls are given as the source filed them. No cut-off for these calls is given here.

Legend:
[1] = Antioxidant activity assessed as trolox equivalent of AAPH-induced radical scavenging activity at 10 to 20 uM preincubated for 10 mins followed by AAPH addition measured every minute for 120 mins by ORAC fluorescein assay; type: functional
Procedure, shortened: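 ORAC values are expressed as trolox equivalents, mean ± SD of three independent experiments.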

[2] = test system: Mus musculus; test: Cognition enhancement activity in amyloid beta (25 to 35 residues) induced C57BL/6J mouse model of Alzheimer's disease assessed as decrease in escape latancy at 4 mg/kg/day, ig administered for 26 consecutive days by Morris water maze test; type: functional, organism-based
Procedure, shortened: (§1)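 Mice were randomized into 7 groups. All except sham got an ICV injection of Aβ25-35 (3 nmol); sham got the same volume of saline ICV. Dosing was intragastric daily for 26 days, with 0.5% CMC-Na as vehicle for sham and model. Body weight, diarrhea and emesis-like behavior were monitored.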

[3] = test system: Mus musculus; test: Cognition enhancement activity in amyloid beta (25 to 35 residues) induced C57BL/6J mouse model of Alzheimer's disease assessed as swimming speed at 4 mg/kg/day, ig administered for 26 consecutive days by Morris water maze test (reference value: 15.6 +/- 2.4 cm/sec); type: functional; procedure, shortened: as §1
[4] = test system: Mus musculus; test: Cognition enhancement activity in amyloid beta (25 to 35 residues) induced C57BL/6J mouse model of Alzheimer's disease assessed as increase in number of virtual platform crossing at 4 mg/kg/day, ig administered for 26 consecutive days by Morris water maze test; type: functional, organism-based; procedure, shortened: as §1
[5] = test system: Mus musculus; test: Cognition enhancement activity in amyloid beta (25 to 35 residues) induced C57BL/6J mouse model of Alzheimer's disease assessed as swimming path length in virtual platform at 4 mg/kg/day, ig administered for 26 consecutive days by Morris water maze test (10.2 +/- 3.2 cm); type: functional; procedure, shortened: as §1
[6] = test system: Mus musculus; test: Cognition enhancement activity in amyloid beta (25 to 35 residues) induced C57BL/6J mouse model of Alzheimer's disease assessed as swimming time in effective region at 4 mg/kg/day, ig administered for 26 consecutive days by Morris water maze test (4.3 +/- 1.3 sec); type: functional; procedure, shortened: as §1
[7] = test system: Mus musculus; test: (§2) Neuroprotection in amyloid beta (25 to 35 residues) induced C57BL/6J mouse model of Alzheimer's disease assessed as reduction in ratio of apoptotic neuron in CA1 hippocampus region at 4 mg/kg/day, ig administered for 26 consecutive days by hematoxylin and eosin staining-based light microscopic analysis (reference value: 40.6 +/- 12.5%); type: ADME, organism-based; design: scale not given: the % may be the effect or the level left; details: in vivo, po
Procedure, shortened: (§3)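 Hippocampal CA1, CA3 and DG neurons were stained with H&E after the Aβ25-35 ICV model and 26-day intragastric dosing. Denatured cell index = denatured cells/total cells, n = 5. Values are mean ± SD, two-way ANOVA versus model.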

[8] = test system: Mus musculus; test: as §2, with “CA3” for “CA1”, “80.2” for “40.6”, “8.6%)” for “12.5%)”; type: ADME, organism-based; design: scale not given: the % may be the effect or the level left; details: in vivo, po; procedure, shortened: as §3
[9] = test system: Mus musculus; test: as §2, with “DG” for “CA1”, “55.8” for “40.6”, “7.2%)” for “12.5%)”; type: ADME, organism-based; design: scale not given: the % may be the effect or the level left; details: in vivo, po; procedure, shortened: as §3
[10] = in vitro; details: PAMPA

In the case of O=C(Nc1c(Cl)cncc1Cl)c1ccc(OC(F)F)c(OCC2CC2)c1 [ROFLUMILAST], the Activity [1] is reported as 0.067 equiv, the Activity [2] is reported as “Active” and the Activity [3] is reported as 14.5 cm/s. The Activity [4] was “Active”, the Activity [5] was 16 cm and the Time [6] was 5.4 s. It also gave an Activity [7] of 16.5%, an Activity [8] of 38.7% and an Activity [9] of 25.1%. The Papp at 10 h, 100 ug/ml [10] was 9.22 ×10⁻⁶ cm/s.
